Hits are enriched below; roughly 2.3% of the tested compounds scored in any of these assays.
NR2E3 ag-1 = NR2E3 agonists in two-hybrid cells, primary screen, cell-based, luminescence, CHO-S, Gal4-NCOR/VP16-NR2E3. Photoreceptor-specific nuclear receptor (Homo sapiens), Q9Y5X4. luciferase. hit rate 0.35% among 360,000. AID 602229, 2012. inhibition of corepressor binding, % at 3.98 µM;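 active = inhibition above the mean of all tested compounds plus 3 SD, cut at about 70% in these data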;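 also: 0% = DMSO with NR2E3 transfected cells and 100% = cells lacking NR2E3 construct; higher means lower luciferase signal from less NR2E3 corepressor binding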
NR2F2 inh = NR2F2 transcriptional activity inhibitors, primary screen, cell-based, luciferase reporter, HEK293T, luminescence. COUP transcription factor 2 (Homo sapiens), P24468. HEK293T NGFI-A luciferase reporter. inhibition, % at 8.6 µM. hit rate 0.7% among 370,000. AID 686940, 2013;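 active = inhibition above a per-plate cutoff, mean inhibition of test wells between control levels plus 3 SD, cut at about 38% in these data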;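 also: cells cotransfected with COUP-TFII expression vector driving the NGFI-A reporter; 0% = median of COUP-TF2 test wells and 100% = reporter-only cells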
Target sequence (P24468 whole entry, looked up): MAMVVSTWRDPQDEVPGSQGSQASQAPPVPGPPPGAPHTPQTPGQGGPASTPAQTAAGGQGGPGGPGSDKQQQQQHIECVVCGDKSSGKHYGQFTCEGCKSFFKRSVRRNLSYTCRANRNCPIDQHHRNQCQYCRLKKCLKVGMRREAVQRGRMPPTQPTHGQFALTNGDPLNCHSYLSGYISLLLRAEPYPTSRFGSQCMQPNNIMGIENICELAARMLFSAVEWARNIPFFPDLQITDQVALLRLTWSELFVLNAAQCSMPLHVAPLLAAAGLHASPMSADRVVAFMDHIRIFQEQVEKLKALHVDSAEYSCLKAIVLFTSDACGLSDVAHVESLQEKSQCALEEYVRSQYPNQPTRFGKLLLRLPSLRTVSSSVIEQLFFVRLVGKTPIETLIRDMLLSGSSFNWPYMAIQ
CHT PAM = CHT positive allosteric modulators, primary screen, cell-based, membrane potential dye, choline EC20; High affinity choline transporter 1 (Homo sapiens), Q9GZV3; CHT-expressing cells; active compounds read high; LV-AA mutant CHT in HEK293 cells; B-score at 10 µM; hit rate 0.49% among 310,000; AID 488977, 2010;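 active = initial fluorescence not abnormally high and integrated response B-score, plate-corrected, over 3 SD above library mean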
NR2E3 ag-2 = inhibitors of NR2E3-RetCOR corepressor binding, primary screen, NR2E3 agonist project, biochemical, TR-FRET, GST-NR2E3, biotin-RetCOR; Photoreceptor-specific nuclear receptor (Homo sapiens), Q9Y5X4; 1536-well; inhibition of corepressor binding, % at 4.78 µM; hit rate 0.12% among 320,000;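 active = percent inhibition above the cutoff of mean plus 3 SD of all tested compounds, set per screening campaign, cut at about 20% in these data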;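 also: 0% = DMSO wells and 100% = biotin wells as full block of FRET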
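Material: NR2E3–RetCOR corepressor complex / Amount: 1.35 nM GST-NR2E3 / Medium: Tris pH 7.5 / Compound: single nominal compound dose of 4.8 µM / Incubation: 5 h at 4 °C / Technique: TR-FRET, Eu(K)-anti-GST donor, streptavidin-D2 acceptor, ex 340, em 617/671 nm / Read-out basis: percent loss of FRET ratio relative to control wells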
GalR3 antagonist = GalR3 antagonists in HEK293 cells, primary screen, cell-based, fluorescence readout; Galanin receptor type 3 (Homo sapiens), O60755; HEK293 GalR3-CNG cAMP membrane potential fluorescence; galR3 body fused to GalR1 C-terminus; inhibition, % at 3 µM; hit rate 0.44% among 360,000; AID 651719, 2012;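 active = inhibition above the screen-wide average plus 3 SD, cut at about 13% in these data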;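 also: forskolin and galanin both at EC90 stimulate the cells; cAMP rise reported by CNG channel membrane potential dye signal; 0% = forskolin plus galanin with DMSO and 100% = forskolin alone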
Target sequence (O60755 1-299 limits assumed): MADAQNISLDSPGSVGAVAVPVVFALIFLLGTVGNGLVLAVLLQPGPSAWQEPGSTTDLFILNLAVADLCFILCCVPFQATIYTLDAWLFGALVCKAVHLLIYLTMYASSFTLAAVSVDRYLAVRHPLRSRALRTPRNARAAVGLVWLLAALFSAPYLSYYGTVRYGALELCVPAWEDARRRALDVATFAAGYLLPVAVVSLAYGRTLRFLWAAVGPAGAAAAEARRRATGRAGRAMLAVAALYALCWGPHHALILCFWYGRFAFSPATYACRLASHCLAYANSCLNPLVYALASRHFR
CHT inh = inhibitors of human choline transporter CHT; High affinity choline transporter 1 (Homo sapiens), Q9GZV3; CHT-expressing cells, membrane potential dye, choline response; active compounds read low; B-score at 10 µM; hit rate 0.86% among 310,000; AID 488975, 2010;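 active = B-score over 3 SD under the library average, and starting fluorescence ratio not unusually high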;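 also: choline stimulus applied at its EC90 after an EC20 pre-addition; B-score computed on integrated fluorescence ratio after choline addition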
CHT act confirm = CHT activators, confirmation, cell-based, membrane potential dye, duplicate; shares compounds with CHT PAM; CHT-expressing cells, membrane potential dye fluorescence (FDSS); % of choline EC20–EC90 response window; HEK293 expressing CHT LV-AA mutant; choline added at its EC20; AID 504833, 2011; activation, % at 10 µM; hit rate 91% among 2,500;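 active = primary screen active, with duplicate mean activation above negative control mean plus 3 SD, cut at about 11% in these data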
HEK293 MP dye = membrane potential response in parental HEK293 cells, counter-screen for CHT activator project, cell-based, membrane potential dye. shares compounds with CHT PAM. hit rate 62% among 2,500. membrane potential dye fluorescence (FDSS); measured after EC20 choline addition. ratio readout change at 10 µM, hits read low;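 active = duplicate-averaged ratio beyond 3 SD from buffer wells, up or down, though filed actives are nearly all decreases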
* = called active by the depositor; i = inactive; x = not tested or not shown.

SMILES | NR2E3 ag-1 | NR2F2 inh | CHT PAM | NR2E3 ag-2 | GalR3 antagonist | CHT inh | CHT act confirm | HEK293 MP dye
CC1(C)C(=O)OC(c2ccco2)C(C)(C)C1=O (stereo not given) | 0.2 | -22.4 | i | -1.2 | 1.4 | i | x | x
N#CCC[C@@H]1CC[C@]2(CCCN(C(=O)c3cccnc3)C2)O1 | x | -7.5 | x | x | x | x | x | x
CC(=O)c1c(C)oc2c1C(=O)c1ccccc1C2=O | -21.6 | 13.5 | i | -3.4 | -1.7 | i | x | x
O=C(N/N=C\c1cc([N+](=O)[O-])ccc1N1CCOCC1)c1ccccn1 | -48.5 | -10.8 | i | 6.5 | 9.9 | i | x | x
CCOC(=O)[C@@]12CCCC3=C1N(CCC3)C(=O)[C@H]2CC(=O)NCc1ccc(C)o1 | x | 4.7 | x | x | x | x | x | x
O=C(NCCCN1CCN(c2ccc(F)cc2)CC1)NCc1ccccc1 | x | 13.5 | x | x | x | x | x | x
CN(C)c1cc(NC(=O)CN2CCOCC2)c2ccccc2n1 | 2.8 | x | 6.74* | -0.1 | x | i | 33.2* | -44.6*
CN(C)CCN(Cc1ccccc1)S(=O)(=O)c1ccc2c(c1)n(C)c(=O)c(=O)n2C | 1.7 | 8.1 | 12.1* | -2.0 | -1.3 | i | 73.9* | -81.2*
COC(=O)C[C@@H]1CC[C@H]2[C@@H](COc3ccc(NC(=O)Nc4ccc(C)cc4)cc3C(=O)N2C)O1 | x | -12.4 | x | x | x | x | x | x
CCCCNC(=O)C1(C(=O)c2ccc(OC)cc2)CC(c2ccccc2C(F)(F)F)=NO1 (stereo not given) | x | 2.1 | x | x | x | x | x | x
COc1ccc(C(N)c2nccc3cc(OC)c(OC)cc23)cc1OC (stereo not given) | -35.8 | x | 7.3* | 6.1 | x | i | 53.0* | -41.1*
CC(=O)c1ccc(NC(=O)NC2CCCCN(Cc3ccc(Cl)cc3)C2=O)cc1 (stereo not given) | x | 13.6 | x | x | x | x | x | x
CN1CCN(c2nc3c(c(=O)[nH]c(=O)n3C)n2CCCSc2ncccn2)CC1 | -10.3 | -4.9 | 7.69* | -5.4 | -3.8 | i | 46.2* | -54.1*
CCCCCC[N+](C)(C)CC/C=C1/c2ccccc2Sc2ccc(Cl)cc21 | -5.3 | -8.6 | i | 0.9 | -5.4 | i | 44.0* | -27.1*
O=S1(=O)c2ccc(N3CCN(Cc4ccccc4F)CC3)cc2Oc2ccccc2CN1Cc1cn(Cc2ccccc2C(F)(F)F)nn1 | x | -8.8 | x | x | x | x | x | x
O=C1CCC(C(=O)N(Cc2cccs2)C2(C(=O)NC3CCCCC3)CCCCC2)N1 (stereo not given) | -4.2 | -7.1 | 6.95* | 1.5 | -4.6 | i | 31.3* | i
CC(=O)N1c2ccc(S(=O)(=O)NCCc3ccc(Cl)cc3)cc2CC1C (stereo not given) | 36.9 | 13.0 | i | -0.8 | -1.6 | i | x | x
O=C(O)CCc1nn2cnc3sc4c(c3c2nc1=O)CCCC4 | -33.3 | 11.0 | i | 3.7 | -3.3 | i | 54.3* | -42.6*
CCOC(=O)CC[C@H]1CC[C@]2(CCCN(C(=O)c3ccno3)C2)O1 | x | -12.6 | x | x | x | x | x | x
c1ccc2c(N3CCOCC3)nc(-c3ccncc3)nc2c1 | 23.6 | 4.3 | 7.1* | 2.9 | -1.0 | i | 82.5* | -57.2*
O=C(NCc1cccnc1)c1ccc(COc2ccc3c(c2)CCC3)o1 | -114.7 | 9.1 | i | -1.7 | -4.7 | i | x | x
O=C1CCC[C@H]2C[C@H](NCc3cccc(I)c3)CC[C@]23CCCN13 | x | 10.2 | x | x | x | x | x | x
O=C1CCCCCCCCCC/C(=N\O)CCCO1 | -2.0 | 13.4 | i | 3.7 | -1.9 | i | 14.2* | i
O=[N+]([O-])c1ccccc1S(=O)(=O)N1CCC(c2cn3ccccc3n2)CC1 | x | 6.6 | x | x | x | x | x | x
OCCNc1c2ccccc2nc2ccccc12 | -22.2 | -16.5 | 6.32* | -3.7 | -9.3 | i | 40.3* | -47.2*
SMILES | NR2E3 ag-1 | NR2F2 inh | CHT PAM | NR2E3 ag-2 | GalR3 antagonist | CHT inh | CHT act confirm | HEK293 MP dye
CN1C(=O)c2cc(NC(=O)C3CC3)ccc2OC[C@H]2O[C@@H](CC(=O)NC3CCC3)CC[C@@H]21 | x | 13.8 | x | x | x | x | x | x
CCOP(=O)(OCC)C(NCc1ccccc1)c1ccc(Br)cc1 (stereo not given) | -16.3 | 6.7 | i | 4.1 | -2.8 | i | 29.3* | i
CCOC(=O)C1(CCOc2ccccc2)CCN(Cc2ccc3nonc3c2)CC1 | -19.1 | 9.6 | 6.41* | 0.2 | -5.9 | i | 6.3 | i
CCOc1nc(N=C(N)N)nc2c(C)cccc12 | 17.8 | 7.2 | 6.61* | 0.6 | -2.3 | i | 53.9* | -60.2*
COc1ccccc1CNC(=O)N1CCN(Cc2nc3ccccc3c(=O)[nH]2)CC1 | x | 5.7 | x | x | x | x | x | x
Nc1nc(F)nc2c1ncn2[C@@H]1O[C@H](CO)[C@@H](O)[C@@H]1O | 8.7 | 0.5 | i | 2.8 | -2.1 | i | x | x
CCOCCCNC(=S)Nc1ccc2nc(N3CCCC3)cc(C)c2c1 | -1.4 | 6.8 | i | 2.5 | -7.4 | i | 32.2* | -51.6*
CCOC(=O)C(NC(=O)CC)(Nc1sc2c(c1C(=O)OC)CCN(C)C2)C(F)(F)F (stereo not given) | -4.7 | 0.7 | 7.48* | 1.5 | -1.5 | i | 26.5* | -49.3*
Nc1cc(N)nc(SCC(=O)Nc2ccc3c(c2)OCO3)n1 | -17.7 | -9.9 | i | -1.1 | -2.2 | i | x | x
COc1cccc(C(c2nnnn2Cc2ccco2)N2CCN(c3cccc(C)c3C)CC2)c1OC (stereo not given) | -16.3 | -10.0 | 7.08* | 1.0 | -5.0 | i | 19.9* | i
Cn1c(C(=O)NCCN2CCCCCC2)cc2c(=O)n(C)c3ccccc3c21 | -19.8 | -0.4 | i | -1.7 | -2.0 | i | 25.3* | -27.4*
Cc1ccccc1-c1cccc2c3c([nH]c12)[C@@H]1C[C@H]2[C@@H](CN1CC3)[C@H](C)ON2C | x | -8.5 | x | x | x | x | x | x
COC(=O)[C@]12C[C@H](CC(=O)NCc3cccs3)C(=O)N(CCc3ccc(OC)c(OC)c3)C1=C[C@H](COCc1ccccc1)O[C@@H]2C | x | -0.8 | x | x | x | x | x | x
CCN(CC)CCn1c(=N)n(CC(=O)c2ccc(Br)s2)c2ccccc21 | -10.5 | -15.0 | 6.41* | -0.7 | -1.4 | i | 21.2* | i

Screens (PubChem)
